# The list is not random: actives were taken first. Their share in the collection is about 2%.
# Bfl-1 A1 inh = caspase 3/7 activation in MEF A1-2A-BIM cells, primary screen, A1 inhibitor project, cell-based, luminescence, HTS. Caspase-Glo 3/7 luminescence, 3 h; percent of clofoctol response, vehicle zero. 330,000 compounds, 0.066% hits. caspase activation, % (concentration not given with the values);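 active means over half of replicate activation scores above 10%, or exactly half above 10 with the replicate mean above 10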
# MC4R antag cAMP = MC4R antagonists of cAMP signaling, primary screen, cell-based, TR-FRET, antagonist arm of biased-ligand search | MC4R-expressing cells, MTII-stimulated cAMP, LANCE TR-FRET | Melanocortin receptor 4 (Homo sapiens), P32245 | 360,000 compounds, 0.48% hits | inhibition, % at 6.5 µM;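 active means inhibition above its plate's cutoff, the mean of tested wells on that plate plus 3 SD, cut at about 29% in these data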;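 further: 0% = Melanotan II alone and 100% = Melanotan II plus saturating MCL0020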
# Target sequence (P32245 whole entry, looked up): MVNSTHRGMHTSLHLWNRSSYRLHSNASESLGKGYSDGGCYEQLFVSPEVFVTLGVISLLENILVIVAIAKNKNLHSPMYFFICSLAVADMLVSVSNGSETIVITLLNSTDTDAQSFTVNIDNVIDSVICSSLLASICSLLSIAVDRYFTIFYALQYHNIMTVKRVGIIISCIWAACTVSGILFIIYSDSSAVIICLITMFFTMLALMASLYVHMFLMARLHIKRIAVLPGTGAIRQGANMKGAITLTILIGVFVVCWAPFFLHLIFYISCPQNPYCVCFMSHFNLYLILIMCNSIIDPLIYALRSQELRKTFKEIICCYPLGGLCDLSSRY
#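 Assay system: human MC4R-expressing U2OS cells; reagent: Melanotan II stimulation of cells; dosing: 6.5 µM single dose; timing: compound 30 min, challenge 1 h, detection 1 h; signal: TR-FRET cAMP assay; replicates: one well per compound, no replicates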
# MC4R ag barr = MC4R agonists recruiting beta-arrestin, primary screen, cell-based, luminescence, agonist arm of biased-ligand search | Melanocortin receptor 4 (Homo sapiens), P32245 | U2OS MC4R beta-arrestin complementation; percent of melanotan II response, DMSO zero | activation, % at 8.9 µM | 360,000 compounds, 0.98% hits | AID 540308, 2011;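 active means activation above a per-plate cutoff, the mean activation of sample wells on that plate plus 3 SD, cut at about 8% in these data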
# CHOP UPR activ = activators of apoptotic CHOP UPR arm, primary screen, cell-based, CHO-CHOP luciferase reporter, luminescence, uHTS. UPR activation; percent of tunicamycin response over DMSO baseline. activation, % at 10 µM. 330,000 compounds, 0.34% hits. AID 449763, 2010;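 active means at 10 µM dose, activation of 40% or more, normalized to positive control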;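 further: 100% = tunicamycin at 10 µg/mL and 0% = DMSO alone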
#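 Dosing – one dose, 10 µM in 0.5% DMSO · System – CHO-CHOP cells, stable luciferase reporter of PERK-eIF2a-CHOP signalling · Input – 500 cells/well · Control set – tunicamycin 10 µg/mL final as positive, DMSO-only wells as negative · Timing – 6 h compound treatment, 37 °C · Measure – % activation vs tunicamycin · Technique – luminescence read with Steady-Glo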
# XBP1 UPR activ = activators of adaptive XBP1 UPR arm, primary screen, cell-based, CHO-XBP1 luciferase reporter, luminescence, uHTS | IRE1-XBP1 UPR activation; percent of tunicamycin response, DMSO as zero | activation, % at 20 µM | 330,000 compounds, 0.33% hits | AID 463104, 2010;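 active means versus positive control, 20 µM dose yields 30% or more activation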;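 further: 100% = tunicamycin at 10 µg/mL and 0% = DMSO only wells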
#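 Assay system: IRE1-XBP1 luciferase reporter CHO line. Input: 1000 cells/well. Buffer or medium: F12 with 10% serum. Doses: 20 µM, 1% DMSO. Times: overnight seeding at 37 °C, 6 h compound treatment at 37 °C. Technique: Steady-Glo luciferase glow luminescence, 10 min after reagent addition.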
# cAMP nonselect = nonselective cAMP signaling inhibitors, parental cells, counter-screen for MC4R biased antagonist project, cell-based, TR-FRET, U2OS, forskolin, triplicate | inhibition, % at 6.5 µM | LANCE TR-FRET | 1,600 compounds, 26% hits | shares compounds with MC4R antag cAMP;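 active means mean inhibition over triplicates above the low-control well mean plus 3 SD, set per campaign, cut at about 13% in these data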;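 further: signal is single emission at 671 nm which falls as cellular cAMP rises; 0% = forskolin-stimulated wells and 100% = buffer without forskolin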
# MC4R cAMP antag = MC4R cAMP antagonists, retest, confirmation, cell-based, TR-FRET; shares compounds with MC4R antag cAMP; MC4R-expressing cells, MTII-stimulated cAMP; inhibition, % at 6.5 µM; 1,600 compounds, 27% hits; AID 602195, 2012; in the data active means inhibition above about 29%;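 further: 0% = agonist stimulated wells alone and 100% = agonist stimulated wells plus saturating reference antagonist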
# Active calls of the source: *; nt = not tested or not shown.
SMILES,Bfl-1 A1 inh,MC4R antag cAMP,MC4R ag barr,CHOP UPR activ,XBP1 UPR activ,cAMP nonselect,MC4R cAMP antag
CCNC(=O)C1(C)CCCN(C(=O)c2ccccc2Br)C1 (centres undefined),nt,17,0,nt,nt,nt,nt
CC1(C)CC[C@]2(C(=O)O)CC[C@]3(C)C(=CC[C@@H]4[C@@]5(C)CC[C@H](O[C@@H]6O[C@H](C(=O)O)[C@@H](O)[C@H](O[C@@H]7OC[C@H](O)[C@H](O)[C@H]7O)[C@H]6O)C(C)(C)[C@@H]5CC[C@]43C)[C@@H]2C1,0,111*,-2,2,3,36*,22
Cc1ccc(-c2c(CC(=O)O)c(C)nc3sc4c(c23)CCCC4)cc1,2,29*,-1,-2,-3,2,-1
Cc1cc(C)nc(NS(=O)(=O)c2ccc(NC(=O)Cc3ccccc3)cc2)n1,-5,35*,1,-2,-3,2,-12
O=C(CSCc1ccc(Cl)cc1Cl)Nc1ccccc1C(=O)Nc1ccc(C(=O)O)cc1,0,30*,2,3,-2,-2,-2
CC(C)(C)c1ccc(C(=O)N2CCNCC2)cc1,0,9,0,-2,5,nt,nt
CC(C)C1C(c2ccccc2)N(C)C(c2ccccc2)CC1(O)c1ccccc1 (centres undefined),1,29*,2,1,2,3,26
CS(=O)(=O)N1CCCCC1c1cc(C(=O)NCc2ccc(Cl)c(Cl)c2)no1 (centres undefined),nt,-2,-2,nt,nt,nt,nt
CCN(CC)C(=O)C1=C(C)N(CCCN2CCCC2=O)C(=O)C(CC(=O)NCCCCc2ccccc2)C1 (centres undefined),nt,7,-1,nt,nt,nt,nt
COC(=O)c1ccccc1NC(=O)CNC(=O)c1ccc(OC)c(OC)c1,0,31*,1,0,-2,6,2
O=C(CCl)c1ccc2c(c1)CCN2C(=O)C1CCCCC1,0,30*,-3,-7,-8,4,23
O=C(O)c1cnn(-c2nc(-c3ccc(Cl)cc3)cs2)c1C(F)(F)F,-2,31*,-1,6,14,4,18
CCC(CC)C(=O)N(C)c1c(C)nc2c(OCCOc3ccc(F)cc3)cccn12,nt,30*,2,nt,nt,-1,2
Cc1nc2ccc(NC(=O)c3ccc(Cl)c([N+](=O)[O-])c3)cc2s1,-1,30*,0,3,-4,10,20
O=P1(O)CC2=C(CC=CC2)C1,nt,7,-1,nt,nt,nt,nt
CC1(Cc2ccc(OC(F)(F)F)cc2)C(=O)Nc2ccc(S(=O)(=O)NC3CCCCC3)cc21 (centres undefined),nt,5,4,nt,nt,nt,nt
CCc1nc2ccc(C(=O)N3CCN(C(C)=O)CC3)cn2c1N(CC)C(=O)NCCc1ccccc1,nt,1,-2,nt,nt,nt,nt
CCOC(=O)c1c(NC(=O)COC(=O)CCNS(=O)(=O)c2ccccc2)sc(C(=O)NC)c1C,nt,31*,0,nt,nt,5,5
C=C1CC2(OC1=O)c1ccccc1CCc1ccccc12,nt,32*,-2,nt,nt,39*,24
O=C(Oc1ccc(-c2nnco2)cc1)c1cc(S(=O)(=O)N2CCOCC2)ccc1F,nt,-1,-3,nt,nt,nt,nt
COc1cc(-c2cc(NC(C)=O)c3ncc(-c4ccc(C(C)=O)cc4)n3c2)cc(OC)c1OC,nt,29*,8.7*,nt,nt,1,12
Cc1cc2nc[nH]c2cc1[N+](=O)[O-],1,29*,0,1,1,5,2
CCN(CC)S(=O)(=O)c1ccc(NC(=O)COC(=O)c2cc(S(=O)(=O)Nc3ccc(OC)cc3)ccc2O)cc1,1,32*,1,2,-2,1,4
CCOC(=O)c1c(-c2ccc(F)cc2)csc1NC(=O)CN1C(=O)NC2(CCCCC2C)C1=O (centres undefined),1,32*,1,2,11,-7,6
Clc1ccc(-c2csc(N/N=C/c3ccco3)n2)cc1,0,8,-2,7,8,nt,nt
SMILES,Bfl-1 A1 inh,MC4R antag cAMP,MC4R ag barr,CHOP UPR activ,XBP1 UPR activ,cAMP nonselect,MC4R cAMP antag
CN(C)CCCN1C(=O)C(O)=C(C(=O)c2cc3ccccc3o2)C1c1ccccn1 (centres undefined),nt,33*,-1,nt,nt,9,26
CCOC(=O)c1c(NC(=O)CCC(=O)O)sc2c1CC(C)(C)OC2,-1,33*,-1,3,-1,2,-2
CCN(CC)S(=O)(=O)c1ccc(Cl)c(NC(=O)COC(=O)/C=C/c2ccc(O)c(OC)c2)c1,0,0,-1,1,-2,nt,nt
Cc1cc(C)n2nc(SCC(=O)NC3(C#N)CCCCC3)nc2n1,nt,0,1,nt,nt,nt,nt
COC(=O)c1c(NC(=O)COC(=O)c2ccc(O)cc2)sc2c1CCCCC2,0,30*,3,0,6,-1,6
COC(=O)c1cc(S(=O)(=O)N2CCN(c3ccccc3F)CC2)c[nH]1,-1,1,0,0,-4,nt,nt
CC(=O)OC1OCCOC1NC(=S)Nc1ccc(C)cc1 (centres undefined),1,32*,-1,0,3,1,-8
COc1ccc(C2NC(C(=O)O)Cc3c2[nH]c2ccccc32)cc1CN1CCN(c2ccc(F)cc2)CC1 (centres undefined),0,30*,0,1,-1,0,3
O=C(CSc1ncnc2c1oc1ccccc12)Nc1cccc(C(F)(F)F)c1,1,-3,6,-2,-1,nt,nt
Cc1ccc(NC(=O)COc2coc(CN3CCc4ccccc43)cc2=O)c(C)c1,0,2,-2,1,-2,nt,nt
CCN1CCN(C(c2cccs2)C(C)NS(=O)(=O)c2ccc(C)cc2)CC1 (centres undefined),0,30*,-2,0,0,1,-8
COC(=O)/C=c1/s/c(=C(\C#N)C(=O)NCc2ccco2)n(-c2ccccc2)c1=O,0,0,2,1,-3,nt,nt
COc1ccc(Oc2nc(-c3ccncc3)nc3ccccc23)cc1,0,0,0,-1,5,nt,nt
CCN(CC)CCOc1ccc2c(c1)C(=NO)c1cc(OCCN(CC)CC)ccc1-2,1,-9,-1,-1,-5,nt,nt
CCOC(=O)CC1C(=O)NCCN1C(=S)Nc1ccccc1 (centres undefined),0,29*,2,-1,-2,-7,-22
COCCNC(=O)C1(C)CCN(C(=O)c2ccc3ccccc3n2)C1 (centres undefined),nt,11,0,nt,nt,nt,nt

# From PubChem BioAssay
